IC50 data for four compounds are collected here from ChEMBL document CHEMBL1155708, “Isoaurostatin, a novel topoisomerase inhibitor produced by Thermomonospora alba” (J Nat Prod, 2001).

Assay [1] has as its target T1, DNA topoisomerase 1 (Chlorocebus aethiops, UniProt Q7YR26).
T1 sequence (Q7YR26 whole entry): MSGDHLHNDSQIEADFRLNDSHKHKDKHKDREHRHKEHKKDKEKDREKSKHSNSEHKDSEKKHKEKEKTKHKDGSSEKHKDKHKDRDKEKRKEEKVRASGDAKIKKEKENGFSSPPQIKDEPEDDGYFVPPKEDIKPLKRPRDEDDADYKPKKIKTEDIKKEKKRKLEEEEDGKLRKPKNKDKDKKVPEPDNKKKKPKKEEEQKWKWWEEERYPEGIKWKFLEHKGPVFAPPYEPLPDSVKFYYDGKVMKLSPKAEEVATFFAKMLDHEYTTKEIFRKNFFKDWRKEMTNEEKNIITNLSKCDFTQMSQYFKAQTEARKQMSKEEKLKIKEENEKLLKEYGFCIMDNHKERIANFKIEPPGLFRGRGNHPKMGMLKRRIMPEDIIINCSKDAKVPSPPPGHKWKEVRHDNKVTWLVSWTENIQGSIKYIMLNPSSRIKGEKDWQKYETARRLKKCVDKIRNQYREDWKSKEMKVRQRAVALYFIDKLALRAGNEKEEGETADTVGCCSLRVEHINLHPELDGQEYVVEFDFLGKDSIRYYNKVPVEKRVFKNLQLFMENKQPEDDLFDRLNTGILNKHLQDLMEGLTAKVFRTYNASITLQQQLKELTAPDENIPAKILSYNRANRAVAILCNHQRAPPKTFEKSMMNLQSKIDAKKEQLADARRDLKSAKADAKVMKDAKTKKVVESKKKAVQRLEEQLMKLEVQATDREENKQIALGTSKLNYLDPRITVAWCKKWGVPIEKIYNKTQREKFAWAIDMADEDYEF
The experiment in a line: Inhibition topoisomerase 1 in african green monkey Vero cells assessed as conversion of supercoiled pBR322 DNA to relaxed form. It counts as cell-based, Chlorocebus sabaeus. Put shortly:
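Enzyme source: Vero or NIH3T3 cells cultured 5 days, washed in PBS and pelleted (1 × 10^6 cells). Lysed 30 min on ice in 200 µL buffer (10 mM Tris-HCl pH 7.5, MgCl2, EGTA, AEBSF, β-mercaptoethanol, 0.5% CHAPS, 10% glycerin); the cleared supernatant relaxed supercoiled pBR322. Gel densitometry; IC50 is the amount halving activity.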

In assay [2] the target is T2, DNA topoisomerase 1 (Homo sapiens, UniProt P11387).
T2 sequence (P11387 whole entry): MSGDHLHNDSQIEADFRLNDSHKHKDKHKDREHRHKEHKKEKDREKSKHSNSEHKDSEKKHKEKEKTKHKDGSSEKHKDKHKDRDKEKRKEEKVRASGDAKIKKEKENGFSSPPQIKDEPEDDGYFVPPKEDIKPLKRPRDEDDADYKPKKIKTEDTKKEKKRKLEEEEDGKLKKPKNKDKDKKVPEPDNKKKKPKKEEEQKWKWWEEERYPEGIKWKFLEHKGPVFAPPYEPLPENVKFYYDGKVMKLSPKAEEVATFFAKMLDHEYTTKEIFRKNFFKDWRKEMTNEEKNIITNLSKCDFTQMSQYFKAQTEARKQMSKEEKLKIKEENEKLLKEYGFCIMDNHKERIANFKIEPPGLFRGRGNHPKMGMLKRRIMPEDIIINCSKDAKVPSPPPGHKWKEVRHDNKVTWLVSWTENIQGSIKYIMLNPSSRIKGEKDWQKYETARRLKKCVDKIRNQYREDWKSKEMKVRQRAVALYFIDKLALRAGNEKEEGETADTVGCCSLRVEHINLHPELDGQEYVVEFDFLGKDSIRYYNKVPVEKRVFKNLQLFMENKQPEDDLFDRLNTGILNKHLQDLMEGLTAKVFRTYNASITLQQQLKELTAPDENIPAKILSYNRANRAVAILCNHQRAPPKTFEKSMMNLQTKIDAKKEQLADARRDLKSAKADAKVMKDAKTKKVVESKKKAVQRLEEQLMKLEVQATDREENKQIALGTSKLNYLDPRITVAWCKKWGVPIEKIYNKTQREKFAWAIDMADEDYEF
Put plainly: Inhibition topoisomerase 1 in human A549 cells assessed as conversion of supercoiled pBR322 DNA to relaxed form. It counts as cell-based. The method, boiled down:
(§1)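 Topo I source: crude extract from cells grown 5 days, PBS-washed and pelleted (1 × 10^6 cells), then lysed 30 min on ice in Tris-HCl pH 7.5 buffer with MgCl2, EGTA, AEBSF, β-mercaptoethanol, 0.5% CHAPS and 10% glycerin. The cleared supernatant relaxes supercoiled pBR322 DNA. Products are resolved on agarose gel and scored by densitometry.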

Assay [3] deals with T2, DNA topoisomerase 1. The experiment in a line: Inhibition topoisomerase 1 in human HeLa cells assessed as conversion of supercoiled pBR322 DNA to relaxed form. Format: cell-based. Put shortly: as §1
In assay [4] the target is T2, DNA topoisomerase 1. Put plainly: Inhibition topoisomerase 1 in human COLO201 cells assessed as conversion of supercoiled pBR322 DNA to relaxed form. It counts as cell-based. Put shortly: as §1

`CC[C@@]1(O)C(=O)OCc2c1cc1n(c2=O)Cc2cc3ccccc3nc2-1` [CAMPTOTHECIN]: the half-inhibitory concentration (IC50) in assay [1] was 27 µM.

`COc1cccc2c1C(=O)c1c(O)c3c(c(O)c1C2=O)C[C@@](O)(C(=O)CO)C[C@@H]3O[C@H]1C[C@H](N)[C@H](O)[C@H](C)O1` [DOXORUBICIN]: the half-maximal inhibitory concentration (IC50) in assay [1] is more than 200 µM.

On to `O=C1Oc2cc(O)ccc2/C1=C\c1ccc(O)cc1` [ISOAUROSTATIN], for which the 50% inhibitory concentration (IC50) in assay [2], in assay [1], in assay [3] and in assay [4] was more than 400 µM in each case.

For `C=C1NC(=O)C(C)C(CCC(C)C(=O)/C=C/C(C)=C/CC(C)CCCCCCC)OC(=O)[C@H](CC(OS(=O)(=O)O)C(N)=O)NC(=O)[C@@H](C)CNC1=O` (stereo not given in full) [TOPOSTATIN], the 50% inhibitory concentration (IC50) in assay [2] was 55 µM; in assay [1], 17 µM; in assay [3], 29 µM; in assay [4], 50 µM.

The term IC50 denotes the concentration that gives 50% inhibition.
